Source: ChEMBL document CHEMBL5360645, “Re-Exploring the Anthracycline Chemical Space for Better Anti-Cancer Compounds” (J Med Chem, 2023)
Active and inactive are the calls of the source. The calls are words filed in the database; no cut-off is given here.

Legend:
Format in all cases: functional, cell-based
[1] = system: K562; test: Induction of DNA damage in human K562 cells assessed as DNA double strand break measured by constant gel field electrophoresis
Method in brief: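 Double-strand breaks resolved by constant-field gel electrophoresis and quantified as broken DNA relative to total DNA. Etoposide was the positive control. Mean ± SD of three independent experiments.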

[2] = system: K562; test: Induction of DNA damage in human K562 cells assessed as increase in gammaH2AX at 1 to 5 uM for 2 hrs by Western blotting analysis; conditions: dose 1-5 µM
Method in brief: (§1)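 K562 cells treated 2 h with drug (10 μM; also 1 and 5 μM), washed and lysed directly in SDS sample buffer. Lysates separated by SDS-PAGE and blotted to PVDF. Probed for γH2AX (1:1000) with β-actin loading control and IRDye 800CW anti-mouse secondary; infrared imaging. γH2AX normalized to actin. Etoposide was the positive control. At 10 μM: mean ± SD of three independent experiments.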

[3] = system: K562; test: Induction of DNA damage in human K562 cells assessed as increase in gammaH2AX at 10 uM for 2 hrs by Western blotting analysis; method in brief: as §1
[4] = system: MEL-JUSO; test: Cytotoxicity against human MEL-JUSO cells incubated for 2 hrs by cell titre blue viability assay
[5] = system: U2OS; test: Cytotoxicity against human U2OS cells incubated for 2 hrs by cell titre blue viability assay
[6] = system: K562; test: Cytotoxicity against human K562 cells incubated for 2 hrs by cell titre blue viability assay; conditions: K562, 2 h
Method in brief: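 Viability read by CellTiter-Blue, normalized to untreated control and background-corrected. Media: K562 RPMI-1640, MelJuSo IMDM, U2OS DMEM, each with 8% FCS; 5% CO2, 37 °C.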

[7] = system: MEL-JUSO; test: Effect of chromatin damage activity in human MEL-JUSO cells stably expressing PAGFPH2A assessed as histone eviction measured upto 60 mins measured by confocal microscopic analysis

Compound | Activity [1] | Activity [2] | Activity [3] | IC50 [4] [nM] | IC50 [5] [nM] | IC50 [6] [nM] | Activity [7]
CC[C@]1(O)Cc2c(O)c3c(c(O)c2[C@@H](O[C@H]2C[C@H](N)[C@H](O)[C@H](C)O2)C1)C(=O)c1c(OC)cccc1C3=O | Active | Active | Active | 372 | 237 | 42 | –
CC(=O)[C@]1(O)Cc2c(O)c3c(c(O)c2[C@@H](O[C@H]2C[C@H](N)[C@H](O)[C@H](C)O2)C1)C(=O)c1ccccc1C3=O [IDARUBICIN] | – | – | – | 89 | 24 | – | –
COc1cccc2c1C(=O)c1c(O)c3c(c(O)c1C2=O)C[C@@](O)(C(=O)CO)C[C@@H]3O[C@H]1CC[C@H](O)[C@H](C)O1 | Active | Active | Active | 2430 | 10000 | 1620 | Active
COc1cccc2c1C(=O)c1c(O)c3c(c(O)c1C2=O)C[C@@](O)(C(C)=O)C[C@@H]3O[C@H]1C[C@H](N)[C@H](O)[C@H](C)O1 [DAUNORUBICIN] | – | – | – | 286 | 61 | – | –
COc1cccc2c1C(=O)c1c(O)c3c(c(O)c1C2=O)C[C@@](O)(C(=O)CO)C[C@@H]3O[C@H]1C[C@H](N)[C@H](O)[C@H](C)O1 [DOXORUBICIN] | – | – | – | 523 | 339 | – | Active
COc1cccc2c1C(=O)c1c(O)c3c(c(O)c1C2=O)C[C@@](O)(C(=O)CO)C[C@@H]3O[C@H]1C[C@H](N=[N+]=[N-])[C@H](O)[C@H](C)O1 | Active | Active | Active | 1220 | 10000 | 84 | Active
CC[C@@]1(O)C[C@H](O[C@H]2C[C@H](N(C)C)[C@H](O)[C@H](C)O2)c2c(O)c3c(c(O)c2[C@H]1C(=O)OC)C(=O)c1cccc(O)c1C3=O | inactive | inactive | inactive | 835 | 1130 | 1100 | –
COc1cccc2c1C(=O)c1c(O)c3c(c(O)c1C2=O)C[C@@](O)(CCO)C[C@@H]3O[C@H]1C[C@H](N(C)C)[C@H](O)[C@H](C)O1 | inactive | inactive | inactive | 2870 | 4210 | 1620 | Active
COc1cccc2c1C(=O)c1c(O)c3c(c(O)c1C2=O)C[C@@](O)(C(=O)CO)C[C@@H]3O[C@H]1C[C@H](N2CCOCC2)[C@H](O)[C@H](C)O1 | inactive | inactive | inactive | 51 | 77 | 64 | Active
COc1cccc2c1C(=O)c1c(O)c3c(c(O)c1C2=O)C[C@@](O)(C(=O)CO)C[C@@H]3O[C@H]1C[C@H](O)[C@H](O)[C@H](C)O1 [HYDROXYRUBICIN] | Active | Active | Active | 1900 | 6790 | 856 | Active
CC(=O)[C@]1(O)Cc2c(O)c3c(c(O)c2[C@@H](O[C@H]2C[C@H](N)[C@H](O[C@H]4C[C@H](O)[C@H](O[C@H]5CCC(=O)[C@H](C)O5)[C@H](C)O4)[C@H](C)O2)C1)C(=O)c1ccccc1C3=O | Active | Active | Active | 680 | 376 | 230 | –
COc1cccc2c1C(=O)c1c(O)c3c(c(O)c1C2=O)C[C@@](O)(C(=O)CO)C[C@@H]3O[C@H]1C[C@H](N2CCC2)[C@H](O)[C@H](C)O1 | inactive | inactive | inactive | 297 | 159 | 379 | Active
CC[C@@]1(O)C[C@H](O[C@H]2C[C@H](N(C)C)[C@H](O[C@H]3C[C@H](O)[C@H](O[C@H]4CCC(=O)[C@H](C)O4)[C@H](C)O3)[C@H](C)O2)c2c(cc3c(c2O)C(=O)c2c(O)cccc2C3=O)[C@H]1C(=O)OC [ACLARUBICIN] | inactive | inactive | inactive | 99 | 209 | 31 | –
COc1cccc2c1C(=O)c1c(O)c3c(c(O)c1C2=O)C[C@@](O)(CCO)C[C@@H]3O[C@H]1C[C@H](N)[C@H](O)[C@H](C)O1 [13-DEOXYDOXORUBICIN] | Active | Active | Active | 1150 | 891 | 1790 | –
CC[C@@]1(O)C[C@H](O[C@H]2C[C@H](N)[C@H](O)[C@H](C)O2)c2c(O)c3c(c(O)c2[C@H]1C(=O)OC)C(=O)c1cccc(O)c1C3=O | Active | Active | Active | 4290 | 10000 | 5320 | –
COc1cccc2c1C(=O)c1c(O)c3c(c(O)c1C2=O)C[C@@](O)(C(=O)CO)C[C@@H]3O[C@H]1C[C@H](N2CCCCC2)[C@H](O)[C@H](C)O1 | inactive | inactive | inactive | 78 | 105 | 195 | Active
COc1cccc2c1C(=O)c1c(O)c3c(c(O)c1C2=O)C[C@@](O)(C(=O)CO)C[C@@H]3O[C@H]1C[C@H](N2CCCC2)[C@H](O)[C@H](C)O1 | inactive | inactive | inactive | 73 | 122 | 172 | Active
COc1cccc2c1C(=O)c1c(O)c3c(c(O)c1C2=O)C[C@@](O)(C(=O)CO)C[C@@H]3O[C@H]1C[C@H](O)[C@H](N(C)C)[C@H](C)O1 | – | – | – | 433 | 285 | 129 | Active
CC(=O)[C@]1(O)Cc2c(O)c3c(c(O)c2[C@@H](O[C@H]2C[C@H](N(C)C)[C@H](O[C@H]4C[C@H](O)[C@H](O[C@H]5CCC(=O)[C@H](C)O5)[C@H](C)O4)[C@H](C)O2)C1)C(=O)c1ccccc1C3=O | inactive | inactive | inactive | 8 | 12 | 20 | –
COc1cccc2c1C(=O)c1c(O)c3c(c(O)c1C2=O)C[C@@](O)(C(=O)CO)C[C@@H]3O[C@H]1C[C@H](O)[C@H](N)[C@H](C)O1 | Active | Active | Active | 998 | 1120 | 381 | –
COc1cccc2c1C(=O)c1c(O)c3c(c(O)c1C2=O)C[C@@](O)(C(=O)CO)C[C@@H]3O[C@H]1C[C@H](N(C)C)[C@H](O[C@H]2C[C@H](O)[C@H](O[C@H]3CCC(=O)[C@H](C)O3)[C@H](C)O2)[C@H](C)O1 (single isomer, unassigned) | inactive | inactive | inactive | – | 11 | 19 | Active
CC[C@]1(O)Cc2c(O)c3c(c(O)c2[C@@H](O[C@H]2C[C@H](N(C)C)[C@H](O)[C@H](C)O2)C1)C(=O)c1c(OC)cccc1C3=O | inactive | inactive | inactive | 1810 | 1360 | 1180 | Active
